Assay results reported in ChEMBL document CHEMBL4265926, “Synthesis and antibacterial activity evaluation of novel biaryloxazolidinone analogues containing a hydrazone moiety as promising antibacterial agents” (Eur J Med Chem, 2018).
Converted amounts (≈) assume the structure as drawn.

How the values were obtained:
Enterococcus faecium [1] = assay: Antibacterial activity against vancomycin-resistant Enterococcus faecium by broth liquid microdilution method; type: functional
How it was run: (§1)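 Isolates were identified on an automated MicroScan WalkAway 96 system. Susceptibility was tested by broth microdilution following CLSI guidelines. MIC was taken as the lowest concentration giving complete inhibition of bacterial growth. S. aureus ATCC 29213 served as the control strain.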

Staphylococcus aureus [2] = assay: Antibacterial activity against Staphylococcus aureus ATCC 29213 by broth liquid microdilution method; type: functional; how it was run: as §1
Enterococcus faecalis [3] = assay: Antibacterial activity against linezolid-resistant Enterococcus faecalis by broth liquid microdilution method; type: functional; how it was run: as §1
Staphylococcus aureus [4] = assay: Antibacterial activity against methicillin-resistant Staphylococcus aureus by broth liquid microdilution method; type: functional; how it was run: as §1
Staphylococcus aureus [5] = assay: Antibacterial activity against methicillin-sensitive Staphylococcus aureus by broth liquid microdilution method; type: functional; how it was run: as §1
Staphylococcus aureus [6] = assay: Potency index, ratio of linezolid MIC to test compound MIC for methicillin-sensitive Staphylococcus aureus; type: functional
Staphylococcus aureus [7] = assay: Potency index, ratio of linezolid MIC to test compound MIC for Staphylococcus aureus ATCC 29213; type: functional
How it was run: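 MIC by broth microdilution per CLSI guidelines, taken as the lowest concentration giving complete growth inhibition; isolates identified on MicroScan WalkAway 96; S. aureus ATCC29213 used as control strain. Index expressed as linezolid MIC divided by test compound MIC.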

[8] = target: T1, MAO-A (amine oxidase [flavin-containing] A) (Homo sapiens, UniProt P21397); assay: Inhibition of recombinant human MAOA expressed in baculovirus infected Sf9 insect cells at 30 uM using luciferin derived substrate pretreated for 15 mins followed by substrate addition and measured after 60 mins by luminescence assay relative to control; details: probe luciferin derived substrate
T1 sequence (P21397 whole entry): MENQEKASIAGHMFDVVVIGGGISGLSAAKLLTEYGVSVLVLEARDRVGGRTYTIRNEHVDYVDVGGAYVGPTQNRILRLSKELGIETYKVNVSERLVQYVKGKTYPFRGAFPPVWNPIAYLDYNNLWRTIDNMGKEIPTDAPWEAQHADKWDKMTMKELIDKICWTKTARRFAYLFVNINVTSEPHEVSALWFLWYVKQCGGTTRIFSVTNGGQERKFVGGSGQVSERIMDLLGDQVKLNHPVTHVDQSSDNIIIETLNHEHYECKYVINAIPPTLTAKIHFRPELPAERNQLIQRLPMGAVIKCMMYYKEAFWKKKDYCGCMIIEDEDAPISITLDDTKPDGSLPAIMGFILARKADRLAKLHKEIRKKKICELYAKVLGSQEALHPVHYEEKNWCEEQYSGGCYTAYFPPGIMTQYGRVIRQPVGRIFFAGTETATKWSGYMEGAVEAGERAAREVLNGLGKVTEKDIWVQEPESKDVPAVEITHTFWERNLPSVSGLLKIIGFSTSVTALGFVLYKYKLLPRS
How it was run: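 Human recombinant MAO-A with MAO-Glo luminescent kit. Compounds in DMSO (final 1% DMSO) preincubated with enzyme 15 min at room temperature, then luciferin derivative substrate added and reacted 60 min at room temperature. Luciferase detection reagent added for 20 min before luminescence read. Buffer replacing enzyme served as 100% inhibition control and DMSO as no-inhibition control; percent inhibition calculated against both.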

Enterococcus faecalis [9] = assay: Antibacterial activity against linezolid-resistant Enterococcus faecalis clinical isolates by broth liquid microdilution method; type: functional; how it was run: as §1
Enterococcus faecium [10] = assay: Antibacterial activity against vancomycin-resistant Enterococcus faecium clinical isolates by broth liquid microdilution method; type: functional; how it was run: as §1
Staphylococcus aureus [11] = assay: Antibacterial activity against methicillin-sensitive Staphylococcus aureus clinical isolates by broth liquid microdilution method; type: functional; how it was run: as §1
Staphylococcus aureus [12] = assay: Antibacterial activity against methicillin-resistant Staphylococcus aureus clinical isolates by broth liquid microdilution method; type: functional; how it was run: as §1

Row | SMILES | MIC (Enterococcus faecium [1]) | MIC (Staphylococcus aureus [2]) | MIC (Enterococcus faecalis [3]) | MIC (Staphylococcus aureus [4]) | MIC (Staphylococcus aureus [5]) | Ratio (Staphylococcus aureus [6]) | Ratio (Staphylococcus aureus [7]) | inhibition at 1 h, 30 µM [8] | MIC (Enterococcus faecalis [9]) | MIC50 (Enterococcus faecalis [9]) | MIC90 (Enterococcus faecalis [9]) | MIC (Enterococcus faecium [10]) | MIC50 (Enterococcus faecium [10]) | MIC90 (Enterococcus faecium [10]) | MIC (Staphylococcus aureus [11]) | MIC50 (Staphylococcus aureus [11]) | MIC90 (Staphylococcus aureus [11]) | MIC50 (Staphylococcus aureus [12]) | MIC90 (Staphylococcus aureus [12])
1 | C#CCN1CCN(/N=C/c2ccc(-c3ccc(N4C[C@H](CNC(C)=O)OC4=O)cc3F)cc2)CC1 | 0.125 µg/mL (≈ 0.262 µM) | 0.125 µg/mL (≈ 0.262 µM) | 0.125 µg/mL (≈ 0.262 µM) | 0.125 µg/mL (≈ 0.262 µM) | 0.125 µg/mL (≈ 0.262 µM) | – | – | – | – | – | – | – | – | – | – | – | – | – | –
2 | CC(=O)NC[C@H]1CN(c2ccc(-c3ccc(/C=N/N4CCN(C(=O)c5ccco5)CC4)cc3)c(F)c2)C(=O)O1 | 0.25 µg/mL (≈ 0.469 µM) | 0.25 µg/mL (≈ 0.469 µM) | 0.25 µg/mL (≈ 0.469 µM) | 0.25 µg/mL (≈ 0.469 µM) | 0.125 µg/mL (≈ 0.234 µM) | – | – | – | – | – | – | – | – | – | – | – | – | – | –
3 | CC(=O)NC[C@H]1CN(c2ccc(-c3ccc(/C=N/N4CCN(C(C)=O)CC4)cc3)c(F)c2)C(=O)O1 | 0.5 µg/mL (≈ 1.04 µM) | 0.25 µg/mL (≈ 0.519 µM) | 0.25 µg/mL (≈ 0.519 µM) | 0.25 µg/mL (≈ 0.519 µM) | 0.125 µg/mL (≈ 0.26 µM) | – | – | – | – | – | – | – | – | – | – | – | – | – | –
4 | CC(=O)NC[C@H]1CN(c2ccc(-c3ccc(/C=N/N4CCN(C(=O)N(C)C)CC4)cc3)c(F)c2)C(=O)O1 | 0.25 µg/mL (≈ 0.49 µM) | 0.0675 µg/mL (≈ 0.132 µM) | 0.25 µg/mL (≈ 0.49 µM) | 0.0675 µg/mL (≈ 0.132 µM) | 0.0675 µg/mL (≈ 0.132 µM) | – | – | – | – | – | – | – | – | – | – | – | – | – | –
5 | CC(=O)NC[C@H]1CN(c2ccc(-c3ccc(/C=N/N4CC[S+]([O-])CC4)cc3)c(F)c2)C(=O)O1 | 0.0675 µg/mL (≈ 0.143 µM) | 0.0675 µg/mL (≈ 0.143 µM) | 0.0675 µg/mL (≈ 0.143 µM) | 0.0675 µg/mL (≈ 0.143 µM) | 0.0675 µg/mL (≈ 0.143 µM) | 15 - 30 | 15 - 30 | 88% | 0.0625 to 0.25 µg/mL (≈ 0.132 to 0.529 µM) | 0.125 µg/mL (≈ 0.265 µM) | 0.5 µg/mL (≈ 1.06 µM) | 0.0625 to 0.5 µg/mL (≈ 0.132 to 1.06 µM) | 0.125 µg/mL (≈ 0.265 µM) | 0.5 µg/mL (≈ 1.06 µM) | 0.0625 to 0.25 µg/mL (≈ 0.132 to 0.529 µM) | 0.125 µg/mL (≈ 0.265 µM) | 0.25 µg/mL (≈ 0.529 µM) | 0.125 µg/mL (≈ 0.265 µM) | 0.25 µg/mL (≈ 0.529 µM)
6 | CC(=O)NC[C@H]1CN(c2ccc(-c3ccc(/C=N/N4CCN(C(=O)c5ccc(Br)cc5)CC4)cc3)c(F)c2)C(=O)O1 | 0.125 µg/mL (≈ 0.201 µM) | 0.125 µg/mL (≈ 0.201 µM) | 0.125 µg/mL (≈ 0.201 µM) | 0.125 µg/mL (≈ 0.201 µM) | 0.125 µg/mL (≈ 0.201 µM) | – | – | – | – | – | – | – | – | – | – | – | – | – | –
7 | CC(=O)NC[C@H]1CN(c2ccc(-c3ccc(/C=N/N4CCN(C(=O)c5cccnc5)CC4)cc3)c(F)c2)C(=O)O1 | 0.125 µg/mL (≈ 0.23 µM) | 0.125 µg/mL (≈ 0.23 µM) | 0.125 µg/mL (≈ 0.23 µM) | 0.125 µg/mL (≈ 0.23 µM) | 0.125 µg/mL (≈ 0.23 µM) | – | – | – | – | – | – | – | – | – | – | – | – | – | –
8 | CC(=O)NC[C@H]1CN(c2ccc(-c3ccc(/C=N/N4CCN(Cc5ccccc5)CC4)cc3)c(F)c2)C(=O)O1 | 0.125 µg/mL (≈ 0.236 µM) | 0.125 µg/mL (≈ 0.236 µM) | 0.125 µg/mL (≈ 0.236 µM) | 0.125 µg/mL (≈ 0.236 µM) | 0.125 µg/mL (≈ 0.236 µM) | – | – | – | – | – | – | – | – | – | – | – | – | – | –
9 | CC(=O)NC[C@H]1CN(c2ccc(-c3ccc(/C=N/N4CCN(C(=O)c5ccncc5)CC4)cc3)c(F)c2)C(=O)O1 | 0.25 µg/mL (≈ 0.459 µM) | 0.25 µg/mL (≈ 0.459 µM) | 0.25 µg/mL (≈ 0.459 µM) | 0.25 µg/mL (≈ 0.459 µM) | 0.125 µg/mL (≈ 0.23 µM) | – | – | – | – | – | – | – | – | – | – | – | – | – | –
10 | CC(=O)NC[C@H]1CN(c2ccc(-c3ccc(/C=N/N4CCNCC4)cc3)c(F)c2)C(=O)O1 | 0.25 µg/mL (≈ 0.569 µM) | 0.0675 µg/mL (≈ 0.154 µM) | 0.25 µg/mL (≈ 0.569 µM) | 0.0675 µg/mL (≈ 0.154 µM) | 0.0675 µg/mL (≈ 0.154 µM) | – | – | 84% | 0.0625 to 0.25 µg/mL (≈ 0.142 to 0.569 µM) | 0.25 µg/mL (≈ 0.569 µM) | 0.25 µg/mL (≈ 0.569 µM) | 0.0625 to 0.5 µg/mL (≈ 0.142 to 1.14 µM) | 0.25 µg/mL (≈ 0.569 µM) | 0.5 µg/mL (≈ 1.14 µM) | 0.0625 to 0.25 µg/mL (≈ 0.142 to 0.569 µM) | 0.125 µg/mL (≈ 0.284 µM) | 0.25 µg/mL (≈ 0.569 µM) | 0.125 µg/mL (≈ 0.284 µM) | 0.25 µg/mL (≈ 0.569 µM)
11 | C=CCN1CCN(/N=C/c2ccc(-c3ccc(N4C[C@H](CNC(C)=O)OC4=O)cc3F)cc2)CC1 | 0.125 µg/mL (≈ 0.261 µM) | 0.5 µg/mL (≈ 1.04 µM) | 0.125 µg/mL (≈ 0.261 µM) | 0.125 µg/mL (≈ 0.261 µM) | 0.125 µg/mL (≈ 0.261 µM) | – | – | – | – | – | – | – | – | – | – | – | – | – | –
12 | CC(=O)NC[C@H]1CN(c2ccc(-c3ccc(/C=N/N4CCN(C(=O)CN)CC4)cc3)c(F)c2)C(=O)O1 | 0.5 µg/mL (≈ 1.01 µM) | 0.125 µg/mL (≈ 0.252 µM) | 0.5 µg/mL (≈ 1.01 µM) | 0.25 µg/mL (≈ 0.503 µM) | 0.25 µg/mL (≈ 0.503 µM) | – | – | – | – | – | – | – | – | – | – | – | – | – | –
13 | CC(=O)NC[C@H]1CN(c2ccc(-c3ccc(/C=N/N4CCN(C(=O)c5ccc(F)cc5)CC4)cc3)c(F)c2)C(=O)O1 | 0.125 µg/mL (≈ 0.223 µM) | 0.125 µg/mL (≈ 0.223 µM) | 0.125 µg/mL (≈ 0.223 µM) | 0.125 µg/mL (≈ 0.223 µM) | 0.125 µg/mL (≈ 0.223 µM) | – | – | 89% | 0.0625 to 0.25 µg/mL (≈ 0.111 to 0.445 µM) | 0.25 µg/mL (≈ 0.445 µM) | 0.25 µg/mL (≈ 0.445 µM) | 0.0625 to 0.5 µg/mL (≈ 0.111 to 0.89 µM) | 0.25 µg/mL (≈ 0.445 µM) | 0.5 µg/mL (≈ 0.89 µM) | 0.0625 to 0.25 µg/mL (≈ 0.111 to 0.445 µM) | 0.25 µg/mL (≈ 0.445 µM) | 0.25 µg/mL (≈ 0.445 µM) | 0.125 µg/mL (≈ 0.223 µM) | 0.25 µg/mL (≈ 0.445 µM)
14 | COC(=O)N1CCN(/N=C/c2ccc(-c3ccc(N4C[C@H](CNC(C)=O)OC4=O)cc3F)cc2)CC1 | 0.125 µg/mL (≈ 0.251 µM) | 0.125 µg/mL (≈ 0.251 µM) | 0.125 µg/mL (≈ 0.251 µM) | 0.125 µg/mL (≈ 0.251 µM) | 0.125 µg/mL (≈ 0.251 µM) | – | – | – | – | – | – | – | – | – | – | – | – | – | –
15 | COc1cccc(C(=O)N2CCN(/N=C/c3ccc(-c4ccc(N5C[C@H](CNC(C)=O)OC5=O)cc4F)cc3)CC2)c1 | 1 µg/mL (≈ 1.74 µM) | 0.25 µg/mL (≈ 0.436 µM) | 1 µg/mL (≈ 1.74 µM) | 0.25 µg/mL (≈ 0.436 µM) | 0.25 µg/mL (≈ 0.436 µM) | – | – | – | – | – | – | – | – | – | – | – | – | – | –
